Assay results: PubChem BioAssay
Active and inactive are the calls of the source.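 How the source made its calls, unless noted: active means viability at or below 10% of carrier control in both of two separate runs; inconclusive means viability at or below 10% in only one of the two runs; inactive means the rest.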

Columns and labels:
[1] = reducers of endogenous Her2 protein level, primary screen, SKBR3 breast tumor cells, AlphaScreen, ATP viability (AID 461;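 active means Her2 level under about 52% in both replicate screens, with viability over 70% of control, limit read from the data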;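 on Her2 level: lower value means less Her2 protein in the cells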;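 on viability: percent of carrier control wells set as 100% viability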); details: 18-24 h, measured here: SKBR3 viability, ATP luminescence, at 10 µM
[2] = target: Receptor tyrosine-protein kinase erbB-2 (Homo sapiens) (UniProt P04626); test: as above; details: 18-24 h, at 10 µM, stronger effect = lower value
[3] = SK-BR-3 cell growth inhibitors, pilot screen, 24 h, human (AID 572); details: SK-BR-3 viability, CellTiter-Glo luminescence, at 10 µM, stronger effect = lower value;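 further: compound exposure lasted between 18 and 24 h rather than exactly 24 h; 100% = carrier-treated control wells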
[4] = HUVEC growth inhibition – cell-based, human, primary screen (AID 575;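 active means viability at or below 30% in both replicate assays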;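 further: 100% = median of untreated cell wells with 0.1% DMSO on each plate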); details: HUVEC proliferation, CellTiter-Glo luminescence, 72 h; at 10 µM; stronger effect = lower value
Procedure, shortened: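 Timing: 72 h treatment at 37 °C; material: HUVEC primary cells; technique: CellTiter-Glo luminescence measuring cellular ATP; controls: vehicle and MePR control wells; measure: percent of median DMSO-control luminescence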

[5] = growth inhibitors of H69AR lung tumor, primary screen, human, duplicate replicates (AID 580;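 active means viability at or under a set limit in both replicates, limit being median viability minus 3 SD, cut at about 48% in these data, passing the limit was not always enough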;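 further: 100% = mean luminescence of untreated wells and 0% = no signal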); details: H69AR lung tumor cells viability, ATP luminescence, 72 h; at 10 µM; stronger effect = lower value
[6] = reversal of MRP1-mediated doxorubicin resistance, pilot screen, H69AR cells, doxorubicin co-treatment (AID 601;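 active means viability loss from added drug above about 55%, and viability with drug at most 40%, in both replicates, limit read from the data, passing the limit was not always enough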); details: CellTiter-Glo, 72 h, at 10 µM; for differential viability (reversal): stronger effect = higher value
[7] = 384-well plate pilot, post-Golgi transport modulator project, inhibition of yeast transport mutant growth (AID 636; in the data active means inhibition above about 31%); details: absorbance 615 nm, about 18 h, stronger effect = higher value
[8] = growth suppression of yeast trafficking mutant, preliminary HTS, modulators of trafficking downstream of Golgi apparatus project, 1536-format plate, OD 615 nm (AID 637; in the data active means inhibition above about 30%); details: yeast transport mutant growth, absorbance 615 nm, 18 h; stronger effect = higher value
[9] = H69AR cells + 2 uM doxorubicin, measured here: viability with 2 uM doxorubicin, stronger effect = lower value
[10] = H69AR cells, compound alone cytotoxicity

Receptor tyrosine-protein kinase erbB-2 (Homo sapiens), sequence (P04626 whole entry, looked up): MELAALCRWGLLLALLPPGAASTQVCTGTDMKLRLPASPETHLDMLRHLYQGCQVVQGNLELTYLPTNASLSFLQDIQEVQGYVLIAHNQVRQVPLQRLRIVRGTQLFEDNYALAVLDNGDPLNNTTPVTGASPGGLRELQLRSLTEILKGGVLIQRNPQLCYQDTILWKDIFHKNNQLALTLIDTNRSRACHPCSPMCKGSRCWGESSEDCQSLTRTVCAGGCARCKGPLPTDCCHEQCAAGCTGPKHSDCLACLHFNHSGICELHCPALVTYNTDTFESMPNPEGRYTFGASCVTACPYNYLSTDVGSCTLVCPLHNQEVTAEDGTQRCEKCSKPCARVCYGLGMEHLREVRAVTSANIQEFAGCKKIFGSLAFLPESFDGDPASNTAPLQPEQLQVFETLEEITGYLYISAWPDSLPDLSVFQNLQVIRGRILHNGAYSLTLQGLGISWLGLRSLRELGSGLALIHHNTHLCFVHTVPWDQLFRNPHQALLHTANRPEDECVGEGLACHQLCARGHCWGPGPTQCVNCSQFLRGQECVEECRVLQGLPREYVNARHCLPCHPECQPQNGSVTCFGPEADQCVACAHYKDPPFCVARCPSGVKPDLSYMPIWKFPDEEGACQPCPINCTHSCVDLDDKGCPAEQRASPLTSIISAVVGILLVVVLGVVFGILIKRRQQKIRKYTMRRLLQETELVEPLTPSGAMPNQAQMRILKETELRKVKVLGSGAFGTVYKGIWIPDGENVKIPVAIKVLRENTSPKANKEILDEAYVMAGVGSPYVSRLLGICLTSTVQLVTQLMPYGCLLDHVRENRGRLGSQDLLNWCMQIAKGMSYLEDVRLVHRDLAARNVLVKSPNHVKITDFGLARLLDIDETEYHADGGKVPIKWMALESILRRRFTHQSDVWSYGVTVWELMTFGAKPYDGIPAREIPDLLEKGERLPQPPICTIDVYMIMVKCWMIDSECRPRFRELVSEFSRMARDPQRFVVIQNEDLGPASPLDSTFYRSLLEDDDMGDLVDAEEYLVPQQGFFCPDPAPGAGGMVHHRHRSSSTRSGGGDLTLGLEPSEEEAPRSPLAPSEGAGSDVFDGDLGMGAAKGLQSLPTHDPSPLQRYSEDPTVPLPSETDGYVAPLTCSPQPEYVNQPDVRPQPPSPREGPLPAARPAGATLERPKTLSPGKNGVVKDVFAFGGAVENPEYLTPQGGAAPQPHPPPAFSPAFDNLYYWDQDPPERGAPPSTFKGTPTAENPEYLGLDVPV

In the case of `CCOC(=O)c1cccc(NC(=O)CSc2nc3ccccc3c(=O)n2CC)c1`, the viability [1] is reported as 87%, the Her2 level [2] is reported as 79% (inactive) and the viability [3] is reported as 87% (inactive). For the same molecule, the viability [4] was 65% (inactive), the viability [5] was 71.1% (inactive) and the differential viability (reversal) ([6]; H69AR cells + 2 uM doxorubicin) was 4.1% (inactive). The viability [6, 9] was 67%, the viability [6, 10] was 71.1% and the inhibition [7] was -3.95% (inactive). For the same molecule, the inhibition [8] was 0.48% (inactive).

With `CCSc1nncn1/N=C/c1ccc(OC)c(OC)c1` the viability [1] was 84%, the Her2 level [2] was 124% (inactive) and the viability [3] was 84% (inactive). For the same molecule, the viability [4] was 91.8% (inactive), the viability [5] was 91.6% (inactive) and the differential viability (reversal) ([6]; H69AR cells + 2 uM doxorubicin) was -3.4% (inactive). The viability [6, 9] was 95%, the viability [6, 10] was 91.6% and the inhibition [7] was -0.9% (inactive). For the same molecule, the inhibition [8] was -7.5% (inactive).

With `C=CCOc1ccccc1/C=c1\sc2nc(=O)c(C)nn2c1=O` the viability [1] was 100%, the Her2 level [2] was 84% (inactive) and the viability [3] was 100% (inactive). For the same molecule, the viability [4] was 85.1% (inactive), the viability [5] was 72.6% (inactive) and the differential viability (reversal) ([6]; H69AR cells + 2 uM doxorubicin) was -10.6% (inactive). For the same molecule, the viability [6, 9] was 83.1%, the viability [6, 10] was 72.6% and the inhibition [7] was -8.27% (inactive). For the same molecule, the inhibition [8] was 0.79% (inactive).

In the case of `Cc1cccc(CCNC(=O)C2CCCN(S(=O)(=O)c3cnc[nH]3)C2)c1` (stereo not given), the viability [1] is reported as 99.5%, the Her2 level [2] is reported as 106% (inactive) and the viability [3] is reported as 99.5% (inactive). The viability [4] was 103% (inactive), the viability [5] was 89.4% (inactive) and the differential viability (reversal) ([6]; H69AR cells + 2 uM doxorubicin) was 3.16% (inactive). The viability [6, 9] was 86.2%, the viability [6, 10] was 89.4% and the inhibition [7] was -4.93% (inactive). The inhibition [8] was -1.97% (inactive).

With `O=C(CN1CCN(c2ncccn2)CC1)Nc1ccccc1-n1cccc1` the viability [1] was 102%, the Her2 level [2] was 79% (inactive) and the viability [3] was 102% (inactive). For the same molecule, the viability [4] was 81.4% (inactive), the viability [5] was 92.9% (inactive) and the differential viability (reversal) ([6]; H69AR cells + 2 uM doxorubicin) was 2.44% (inactive). The viability [6, 9] was 90.5%, the viability [6, 10] was 92.9% and the inhibition [7] was -1.43% (inactive). For the same molecule, the inhibition [8] was -6.83% (inactive).

For `Cc1ccc(S(=O)(=O)NCCC(=O)OCn2nnc3ccccc3c2=O)cc1`, the viability [1] was 95.5%, the Her2 level [2] was 82.5% (inactive) and the viability [3] was 95.5% (inactive). The viability [4] was 83.8% (inactive), the viability [5] was 95.1% (inactive) and the differential viability (reversal) ([6]; H69AR cells + 2 uM doxorubicin) was -13.1% (inactive). The viability [6, 9] was 108%, the viability [6, 10] was 95.1% and the inhibition [7] was -2.37% (inactive). For the same molecule, the inhibition [8] was 1.27% (inactive).

With `CCn1cc(C(C)NC(=O)COc2ccc(Cl)cc2C)c(C)n1` (stereo not given) the viability [1] was 97%, the Her2 level [2] was 101% (inactive) and the viability [3] was 97% (inactive). The viability [4] was 93.9% (inactive), the viability [5] was 105% (inactive) and the differential viability (reversal) ([6]; H69AR cells + 2 uM doxorubicin) was 13.9% (inactive). The viability [6, 9] was 91.3%, the viability [6, 10] was 105% and the inhibition [7] was -2.89% (inactive). The inhibition [8] was -4% (inactive).

With `CCc1nnc(NC(=O)c2cc3ccccc3oc2=O)s1` the viability [1] was 104%, the Her2 level [2] was 95.5% (inactive) and the viability [3] was 104% (inactive). For the same molecule, the viability [4] was 118% (inactive), the viability [5] was 89.7% (inactive) and the differential viability (reversal) ([6]; H69AR cells + 2 uM doxorubicin) was -4.11% (inactive). For the same molecule, the viability [6, 9] was 93.8%, the viability [6, 10] was 89.7% and the inhibition [7] was -5.71% (inactive). For the same molecule, the inhibition [8] was -3.65% (inactive).

In the case of `COc1ccccc1-c1nc2n(n1)C(c1cccs1)C(C(=O)Nc1cccnc1)=C(C)N2` (stereo not given), the viability [1] is reported as 83.5%, the Her2 level [2] is reported as 95.5% (inactive) and the viability [3] is reported as 83.5% (inactive). The viability [4] was 97.9% (inactive), the viability [5] was 87.1% (inactive) and the differential viability (reversal) ([6]; H69AR cells + 2 uM doxorubicin) was 0.115% (inactive). For the same molecule, the viability [6, 9] was 87%, the viability [6, 10] was 87.1% and the inhibition [7] was -2.43% (inactive). For the same molecule, the inhibition [8] was -4.92% (inactive).

For `COc1ccc(OCC(=O)Nc2cccc3ncccc23)cc1`, the viability [1] was 98%, the Her2 level [2] was 94.5% (inactive) and the viability [3] was 98% (inactive). For the same molecule, the viability [4] was 104% (inactive), the viability [5] was 91.4% (inactive) and the differential viability (reversal) ([6]; H69AR cells + 2 uM doxorubicin) was 0.15% (inactive). For the same molecule, the viability [6, 9] was 91.2%, the viability [6, 10] was 91.4% and the inhibition [7] was -3.73% (inactive). For the same molecule, the inhibition [8] was 3.61% (inactive).

For `CC(=O)Nc1ccc(OCC(O)CN2CCN(c3cccc(Cl)c3)CC2)cc1` (stereo not given), the viability [1] was 76.5%, the Her2 level [2] was 82% (inactive) and the viability [3] was 76.5% (inactive). The viability [4] was 79.5% (inactive), the viability [5] was 88.4% (inactive) and the differential viability (reversal) ([6]; H69AR cells + 2 uM doxorubicin) was 6.8% (inactive). The viability [6, 9] was 81.5%, the viability [6, 10] was 88.4% and the inhibition [7] was -7.84% (inactive). The inhibition [8] was 5.74% (inactive).

In the case of `CNC(=O)c1nnn(Cc2ccccc2)c1NC(C)=O`, the viability [1] is reported as 97.5%, the Her2 level [2] is reported as 105% (inactive) and the viability [3] is reported as 97.5% (inactive). The viability [4] was 104% (inactive), the viability [5] was 88.9% (inactive) and the differential viability (reversal) ([6]; H69AR cells + 2 uM doxorubicin) was -7.25% (inactive). For the same molecule, the viability [6, 9] was 96.1%, the viability [6, 10] was 88.9% and the inhibition [7] was 1.35% (inactive). For the same molecule, the inhibition [8] was 12.5% (inactive).

In the case of `CCOC(=O)C1CCN(C(=O)C2CCN(S(=O)(=O)c3cc(Cl)ccc3Cl)CC2)CC1`, the viability [1] is reported as 92%, the Her2 level [2] is reported as 91% (inactive) and the viability [3] is reported as 92% (inactive). The viability [4] was 115% (inactive), the viability [5] was 89.4% (inactive) and the differential viability (reversal) ([6]; H69AR cells + 2 uM doxorubicin) was 20.7% (inactive). For the same molecule, the viability [6, 9] was 68.7%, the viability [6, 10] was 89.4% and the inhibition [7] was -5.07% (inactive). The inhibition [8] was 0.48% (inactive).

For `c1ccc(-c2ccccc2OCCn2cncn2)cc1`, the viability [1] was 93%, the Her2 level [2] was 79% (inactive) and the viability [3] was 93% (inactive). For the same molecule, the viability [4] was 104% (inactive), the viability [5] was 99.8% (inactive) and the differential viability (reversal) ([6]; H69AR cells + 2 uM doxorubicin) was 15.9% (inactive). For the same molecule, the viability [6, 9] was 83.9%, the viability [6, 10] was 99.8% and the inhibition [7] was -5.41% (inactive). The inhibition [8] was 0.98% (inactive).

In the case of `CCc1ccc(CN(C)CCc2ccccn2)cc1`, the viability [1] is reported as 108%, the Her2 level [2] is reported as 86% (inactive) and the viability [3] is reported as 108% (inactive). The viability [4] was 106% (inactive), the viability [5] was 102% (inactive) and the differential viability (reversal) ([6]; H69AR cells + 2 uM doxorubicin) was 16.7% (inactive). The viability [6, 9] was 85.8%, the viability [6, 10] was 102% and the inhibition [7] was -5.62% (inactive). For the same molecule, the inhibition [8] was -3.02% (inactive).

In the case of `Cn1c(=O)c2c(nc(CN3CCOCC3)n2CC(O)CO)n(C)c1=O` (stereo not given), the viability [1] is reported as 111%, the Her2 level [2] is reported as 107% (inactive) and the viability [3] is reported as 111% (inactive). The viability [4] was 104% (inactive), the viability [5] was 86.2% (inactive) and the differential viability (reversal) ([6]; H69AR cells + 2 uM doxorubicin) was -4.93% (inactive). The viability [6, 9] was 91.1%, the viability [6, 10] was 86.2% and the inhibition [7] was -3.9% (inactive). The inhibition [8] was 2.46% (inactive).
